# Screening data from PubChem.
# Hits are enriched below; roughly 2.5% of the tested compounds scored in any of these assays.
# MC4R antagonist – antagonists of human melanocortin 4 receptor (MC4R); P32245; MC4R-expressing cells, MTII-stimulated cAMP, LANCE TR-FRET; inhibition, % at 6.5 µM; 360,000 compounds, 0.48% hits; AID 540295;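 active means inhibition above its plate's cutoff, the mean of tested wells on that plate plus 3 SD, cut at about 29% in these data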;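 further: 0% = Melanotan II alone and 100% = Melanotan II plus saturating MCL0020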
# Target sequence (P32245 whole entry, looked up): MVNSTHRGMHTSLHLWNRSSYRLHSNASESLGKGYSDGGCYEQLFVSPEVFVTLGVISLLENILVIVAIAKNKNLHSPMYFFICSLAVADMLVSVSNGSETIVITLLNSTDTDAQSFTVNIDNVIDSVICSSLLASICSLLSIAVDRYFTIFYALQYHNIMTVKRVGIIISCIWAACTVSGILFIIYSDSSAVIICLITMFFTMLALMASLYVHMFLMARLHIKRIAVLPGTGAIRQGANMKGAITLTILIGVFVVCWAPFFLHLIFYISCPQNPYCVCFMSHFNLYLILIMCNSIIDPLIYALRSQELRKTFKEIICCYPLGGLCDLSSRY
#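 Assay system: U2OS-MC4R stable cell line; Also added: Melanotan II; Technique: Eu-cAMP/anti-cAMP TR-FRET, emission 671 nm; Times: 30-min compound, 1-h challenge, 1-h detection, room temperature.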
# NLRP3 yeast inh – NALP3 inhibition in yeast. Yeast reconstituted NLRP3/ASC/caspase-1, beta-gal luminescence, 24 h. inhibition, % at 10 µM. 330,000 compounds, 0.39% hits. AID 2825;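 active means inhibition of 50% or more; inactive means inhibition below 50%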;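 further: plate controls were induced DMSO wells for no effect and uninduced yeast grown without galactose for full effect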
# NALP1 yeast inh – blocks the NALP1 inflammasome reconstituted in yeast; S. cerevisiae NALP1/ASC/caspase-1 growth, X-gal OD620, 72 h; inhibition, % at 10 µM; 280,000 compounds, 0.61% hits; in the data active means inhibition mostly above about 24%, no sharp cut-off; inactive means mostly below about 32%
# MC4R ag barr – activates human MC4R beta-arrestin recruitment; U2OS MC4R beta-arrestin complementation, luminescence; percent of melanotan II response, DMSO zero; activation, % at 8.9 µM; 360,000 compounds, 0.98% hits; AID 540308;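 active means activation above a per-plate cutoff, the mean activation of sample wells on that plate plus 3 SD, cut at about 8% in these data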
# TbMetRS inhib – Trypanosoma brucei MetRS inhibition; purified T. brucei MetRS, ATP depletion, Kinase-Glo luminescence; inhibition, % at 11.9 µM; 360,000 compounds, 0.4% hits; AID 624268;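 active means inhibition above a per-plate cutoff of the control wells' mean inhibition plus 3 SD, cut at about 5.5% in these data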;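 further: 0% = DMSO wells median and 100% = median of wells with control inhibitor compound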
#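 technique = Kinase-Glo luminescence, ATP depletion format | system = purified MetRS (methionyl-tRNA synthetase) enzyme from Trypanosoma brucei | timing = 15 min preincubation, 2 h reaction, all 25 °C | evaluation = percent inhibition versus plate control medians | dosing = single dose, 11.9 µM final nominal, 0.9% final DMSO | also added = substrates ATP, L-methionine and bulk Escherichia coli tRNA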
# A1 inh – inhibitors of the anti-apoptotic protein A1, read as caspase activation; MEF A1-2A-BIM cells, Caspase-Glo 3/7 luminescence, 3 h; percent of clofoctol response, vehicle zero; caspase activation, % (no concentration beside the values); 330,000 compounds, 0.066% hits; AID 2462;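 active means over half of replicate activation scores above 10%, or exactly half above 10 with the replicate mean above 10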
# NALP3 confirm – confirmation of NALP3 inhibitors in yeast. shares compounds with NLRP3 yeast inh. 1,300 compounds, 81% hits. inhibition, % at 10 µM. yeast expressing human NALP3, luminescence. AID 435006; in the data active means inhibition above about 48%
# Casp1-ASC yeast – caspase-1-ASC yeast counter-screen hit | shares compounds with NLRP3 yeast inh | yeast expressing Caspase-1-ASC, luminescence counter screen | inhibition, % at 10 µM | 1,000 compounds, 66% hits | AID 488784
# NALP3 retest – confirmation retest of NALP3 inhibitors in yeast; shares compounds with NLRP3 yeast inh; yeast expressing human NALP3, luminescence read-out; inhibition, % at 10 µM; 1,000 compounds, 53% hits; AID 488794
# * hit, by the source's call; nt = not tested or not shown. Unless noted, no stated cut-off is given here; in the data, active means inhibition above about 50%; inactive means the rest.
SMILES,MC4R antagonist,NLRP3 yeast inh,NALP1 yeast inh,MC4R ag barr,TbMetRS inhib,A1 inh,NALP3 confirm,Casp1-ASC yeast,NALP3 retest
CC(=O)OCC(=O)[C@H]1CC[C@H]2[C@@H]3CC=C4C[C@@H](O)CC[C@]4(C)[C@H]3CC[C@]12C,9,65*,51,0,0,0,77*,56*,48
CCOc1cc(C=O)ccc1OCCSc1ccc(Cl)cc1,-2,53*,19,5,1,1,48*,58*,35
CNC(=O)/C(C#N)=C/c1ccc(OCCOc2ccccc2)cc1,4,56*,15,0,-1,0,73*,58*,48
O=C1CC(c2ccc(O)cc2)Oc2cc(O)cc(O)c21 (centres undefined),17,14,20,0,0,-2,nt,nt,nt
CC(C)Cn1c(=O)c2ccccc2n2c(CCC(=O)O)nnc12,0,-1,8,-2,-1,0,nt,nt,nt
CCc1sc(C(=O)Nc2nc(C)cs2)cc1C,25,56*,28,1,0,nt,72*,66*,54*
O=C(/C=C/c1cccc([N+](=O)[O-])c1)NCCSCc1cccc(Cl)c1,1,71*,21,5,0,1,-6,nt,nt
CN(C)c1oc(/C=C/c2ccccc2)nc1C#N,7,54*,32,0,0,0,42,57*,50*
CCc1nnc(NC(=S)Nc2ccccc2)s1,3,55*,1,-1,0,-2,46,nt,nt
C#CCOCCOCCOCCNc1nc(N2CCOCC2)nc(N2CCN(C(=O)CCCCCCCCCCNC(=O)[C@H]([C@@H](C)CC)n3cc(CCCCN=C(N)N)nn3)CC2)n1,3,10,nt,-1,0,3,nt,nt,nt
Cc1ccc(CNc2nc(C)cs2)cc1,-3,20,44,0,-1,0,nt,nt,nt
O=C(COc1ccccc1)Nc1ccccc1F,8,23,14,0,-1,-5,nt,nt,nt
CC(=O)Nc1cc(-c2ccc(C(=O)NC3CC3)cc2)cn2c(-c3ccc(F)c(Cl)c3)cnc12,22,nt,nt,8,0,nt,nt,nt,nt
Nc1ccccc1O,5,33,nt,0,0,0,nt,nt,nt
CCc1nc2cc(NC(=O)C3(C)CCCN(C(C)C)C3)ccc2o1 (centres undefined),12,nt,nt,1,0,nt,nt,nt,nt
O=C(Nc1ccc(Nc2ccccc2)cc1)c1cccc(F)c1,-5,57*,16,-2,0,-2,72*,51*,57*
CC(C)(C)c1ccc(C(=O)Nc2cccc(-n3cnnn3)c2)cc1,4,52*,18,-2,1,1,65*,58*,27
Nc1cc2cccnc2cc1Cl,-5,nt,nt,-2,0,nt,nt,nt,nt
O=C(NC(=S)Nc1cccc([N+](=O)[O-])c1)C1CCCC1,5,54*,31,-3,0,0,73*,60*,58*
Cc1ccc(-c2nnn(CC(=O)NC(=O)NC3CCCCC3)n2)cc1,6,12,nt,7,0,nt,nt,nt,nt
C=CCSc1nsc(NC(=O)Nc2ccc(F)cc2)n1,2,56*,52,5,2,-1,78*,79*,82*
Nc1nc2sc3c(c2c(=O)s1)CCCC3,-20,71*,3,1,-1,-1,83*,70*,80*
C=CCNC(=O)CSc1nc2ccccc2c(=O)n1CCc1ccc(OC)c(OC)c1,24,15,14,0,0,1,nt,nt,nt
CCn1c(=O)c(C(=O)NNC(=O)c2ccc(Cl)cc2Cl)c(O)c2ccccc21,24,55*,12,1,1,1,75*,21,25
